High-throughput results as filed in PubChem BioAssay.
RGS4 act = potentiators or activators of RGS4; B-score at 10 µM; HEK293 M3R/inducible RGS4, carbachol calcium flux Fluo4; active compounds read low; 0.92% of 310,000 active; AID 463111;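 active means B-score of the integrated calcium signal more than 4 SD below the library mean, with starting fluorescence not abnormally high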;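 further: negative B-score means reduced calcium response which marks RGS4 activation or potentiation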
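Detection: kinetic calcium fluorescence imaging with Fluo4-AM dye, 2 µM / Material: HEK293 cells with stable M3R and inducible RGS4 / Schedule: recording 10 s baseline at 1 Hz, 100 s post-agonist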
MrgX1 agonist = activates human MrgX1 receptor signaling | Q96LB2 | MrgX1-HEK293 cells, Fluo-4 calcium fluorescence, agonist mode; active compounds read high | B-score at 10 µM | 0.44% of 310,000 active | AID 588627;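 active means calcium response B-score plate-corrected fluorescence ratio at least 3 library SD, with starting fluorescence B-score inside 5 SD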
Target sequence (Q96LB2 whole entry, looked up): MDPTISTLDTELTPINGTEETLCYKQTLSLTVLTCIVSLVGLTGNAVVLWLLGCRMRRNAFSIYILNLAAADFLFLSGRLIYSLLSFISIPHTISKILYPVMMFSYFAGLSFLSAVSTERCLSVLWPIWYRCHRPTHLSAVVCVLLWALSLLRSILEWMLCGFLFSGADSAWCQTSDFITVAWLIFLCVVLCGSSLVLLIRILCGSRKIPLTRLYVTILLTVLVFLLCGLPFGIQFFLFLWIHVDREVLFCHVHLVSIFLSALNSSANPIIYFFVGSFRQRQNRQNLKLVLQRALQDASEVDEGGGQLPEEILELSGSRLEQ
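Assay system: stable human MrgX1 HEK293 cell line. Quantity: 15,000 cells per well. Schedule: cells plated overnight, dye loaded 0.5 h 37 °C, 0.5 h room temperature. Detection: Fluo-4 NW calcium-flux fluorescence, kinetic read. Read-out basis: peak-minus-minimum fluorescence over baseline, converted to B scores. Control set: positive and negative control wells on each plate.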
RGS4 block = human RGS4 inhibition | P49798 | HEK293 M3R/RGS4 inducible, Fluo-4 calcium flux; active compounds read high; triggered by carbachol at its EC20 | B-score at 10 µM | 0.45% of 310,000 active;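 active means B-score, a plate-corrected calcium signal, over three deviations above library mean, with baseline fluorescence within five deviations of library mean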;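 further: RGS4 expression induced by doxycycline in cells with stable M3 receptor; B-score is computed from the integrated fluorescence ratio over baseline after carbachol; higher B-score means a larger calcium signal and so more RGS4 inhibition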
Target sequence (P49798 whole entry, looked up): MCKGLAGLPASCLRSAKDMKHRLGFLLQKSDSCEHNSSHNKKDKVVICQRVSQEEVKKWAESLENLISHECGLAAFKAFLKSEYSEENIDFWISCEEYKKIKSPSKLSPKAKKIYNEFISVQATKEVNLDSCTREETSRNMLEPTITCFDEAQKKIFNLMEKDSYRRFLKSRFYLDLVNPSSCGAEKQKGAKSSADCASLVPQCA
MrgX1 antagonist = antagonists of human MrgX1 receptor; Q96LB2; MRGX1-HEK293 calcium flux, Fluo-4, BAM8-22 antagonism; active compounds read low; B-score at 10 µM; 1.3% of 310,000 active;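 active means calcium-response B-score plate-corrected more than 3 library SD below zero, starting fluorescence within 5 deviations, no agonist response on first addition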;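 further: peak minus trough fluorescence over baseline after final BAM8-22 challenge near maximal dose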
MrgX1 PAM = allosterically activates human MrgX1 receptor signaling; Q96LB2; MrgX1-HEK293, Fluo-4 calcium flux, FDSS; active compounds read high; B-score at 10 µM; 0.63% of 310,000 active;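 active means plate-corrected calcium response at least 3 library SD above typical, normal starting fluorescence, not activating the receptor alone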;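 further: compound read alongside a low EC10 to EC30 dose of BAM8-22 agonist; peak minus trough fluorescence over baseline measured at the second addition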
A number is an active result; – = inactive; · = no result given. Only some compounds are listed: those with a hit (about 3.5% of all), similar ones and a draw of the others.

SMILES	RGS4 act	MrgX1 agonist	RGS4 block	MrgX1 antagonist	MrgX1 PAM
O=C(O)c1ccc(CSc2nc(-c3ccc(Cl)cc3)cc(C(F)(F)F)n2)cc1	-7.5	–	–	–	–
CC(C)NCC(O)COCCOc1ccc(C(C)(C)C)cc1 (centres undefined)	–	–	–	-5.23	–
CN(c1ccccc1)S(=O)(=O)c1ccc(C(=O)OCC(=O)NCc2cccs2)cc1	–	–	–	–	–
CC1CCN(C2=NN3C(=N)/C(=C\c4ccc(OC(=O)c5ccco5)cc4)C(=O)N=C3S2)CC1	–	–	–	–	–
COc1ccccc1NS(=O)(=O)c1ccc2c(c1)CCN2C(=O)CCC(=O)O	–	–	–	–	–
Cc1c(CCOC(=O)CC23CC4CC(CC(C)(C4)C2)C3)sc[n+]1CC(=O)c1ccccc1	–	–	–	–	–
Cc1ccc(S(=O)(=O)N2CCC(=O)N(C(COCc3ccc(C(F)(F)F)cc3)Cc3ccccc3)CC2)cc1 (centres undefined)	-7.3	–	–	–	–
CCN(CC)CCNC(=O)c1c(C)n(-c2ccccc2)c2cc(Br)c(OC)cc12	–	–	–	-7.26	–
COc1ccc(OC)c(/C=C2\Oc3cc(OCC(=O)N4CCC(C(=O)O)CC4)ccc3C2=O)c1	–	55	–	–	–
COc1ccc(C)cc1S(=O)(=O)N(CC(=O)N1CCCC1)c1ccc(C)cc1	–	–	–	–	–
COc1ccc(N2CCN(Cc3cc4c(cc3Br)OCCO4)CC2)cc1	-7	–	–	–	–
CCN(CC)c1ccc(/C=C2\C(=O)N(c3nnc(C)c(=O)[nH]3)N=C2C)cc1	–	41.6	–	–	–
CCOC(=O)c1c(C)[nH]c(C(=O)N2CCCC(C(=O)c3ccccc3OC)C2)c1C (centres undefined)	–	–	–	–	27.2
CCN(CC)S(=O)(=O)c1cc(NC(=O)c2ccc(-n3cncn3)c([N+](=O)[O-])c2)ccc1C	–	–	–	–	–
CN1/C(=C/c2cccc[n+]2C)Sc2ccccc21	-7.5	–	–	–	–
COc1ccc(C2(c3ccc(OC)cc3)NC(=O)N(CC(=O)Nc3cc(C)ccc3OC)C2=O)cc1	–	–	–	–	–
CCCC(C(=O)NCc1ccco1)N(C(=O)CNS(=O)(=O)c1ccc(Cl)cc1)C1CCCC1 (centres undefined)	–	–	–	-6.74	–
O=C(c1nnsc1S(=O)(=O)c1ccc(Cl)cc1)N1CCOCC1	–	·	–	·	·
COc1ccccc1CNN	–	–	–	–	8
O=[N+]([O-])c1ccc(NC(=S)NCc2ccc(F)cc2)cc1	–	27.1	–	–	–
N#Cc1c(NC(=O)c2ccc(Cn3cc(Br)cn3)o2)sc2c1CCCCC2	–	–	–	–	–
O=C(N/N=C/c1cc([N+](=O)[O-])ccc1O)C(O)(c1ccccc1)c1ccccc1	–	–	–	–	9.37
Cc1ccc(S(=O)(=O)N2CCC(=O)N(C(COCc3ccc(Cl)c(Cl)c3)Cc3ccccc3)CC2)cc1 (centres undefined)	–	–	–	-6.13	–
COc1ccc(C)cc1NC(=O)C(CCS(C)(=O)=O)NC(C)=O (centres undefined)	–	–	–	–	–
CC(C)(C)N(Cc1ccccc1)C(=O)c1ccc(Cl)cc1[N+](=O)[O-]	-10	–	–	–	–
SMILES	RGS4 act	MrgX1 agonist	RGS4 block	MrgX1 antagonist	MrgX1 PAM
Cc1cc(C(=O)O)ccc1-c1ccc(/C=C2\SC(=O)N(CC(=O)Nc3ccc4c(c3)OCO4)C2=O)o1	–	–	–	–	–
Cn1c(-c2ccccn2)[n+](C)c2ccccc21	–	–	–	–	–
O=C(Nc1ccc([N+](=O)[O-])cc1)Nc1ccon1	–	–	–	-4.6	–
O=C(O)c1ccc(CNC(=O)C2CCCN2C(=O)OCc2ccccc2)cc1 (centres undefined)	–	–	–	–	–
CCC(=O)Oc1ccc(C/C(=N\O)c2ccc(O)cc2O)o1	–	–	–	-4.6	–
O=C(/C=C/c1cccs1)N1CCC2(CC1)Oc1ccc(F)cc1C(=O)C21CC(c2ccc(Cl)cc2)=NO1 (centres undefined)	–	–	–	-4.53	–
COc1ccccc1C(=O)NNC(=S)NC(=O)c1sc2ccccc2c1Cl	-8.7	36	–	–	–
CCN(CC)N=Nc1ccc(C(=O)O)cc1	–	–	–	-5.52	–
COc1ccc(/C=N/NC(=O)c2cc3c(ccc4ccccc43)o2)c(OC)c1	-8	·	–	·	·
CCCCN(C(=O)c1cccc(S(=O)(=O)N2CCOCC2)c1)c1c(N)n(CCC)c(=O)[nH]c1=O	–	–	–	–	9.4
COc1cccc(C(C(=O)NCc2ccco2)N(Cc2ccco2)C(=O)Cn2nnc3ccccc32)c1 (centres undefined)	-7.24	–	–	–	–
O=C(O)C/C(=C\c1ccc2c(c1)OCO2)c1nc2ccccc2s1	–	–	–	–	–
Cc1cccc(NC(=O)CSc2nc(=O)n(CCCN3CCOCC3)c3c2CCCC3)c1	–	–	–	–	–
COc1ccccc1CNC(=O)CN(c1cccc([N+](=O)[O-])c1)S(C)(=O)=O	–	–	–	–	11
CCCCCCc1cc2cc(C(N)=O)c(=N)oc2cc1O	-8.1	–	–	–	–
CCCNC(=O)c1onc(CSc2ccncc2)c1C(=O)NCCC	–	–	–	–	–
COc1ccc(/C=C2/SC(=S)N(NS(=O)(=O)c3ccc(C)cc3)C2=O)cc1	-8.4	–	–	-5.2	–
CCN(CC)S(=O)(=O)c1ccc(OC)c(NC(=O)c2cc(=O)[nH]c3ccccc23)c1	–	–	–	–	–
COc1ccc(-c2c[n+]3c(n2-c2ccccc2)CCCCC3)cc1	-8.3	–	–	–	–
CSc1ccc(/C=C2\C(=N)N3N=C(CC(=O)N4CCCCC4)SC3=NC2=O)cc1	–	38	–	–	–
CCC(=O)Nc1nc(-c2ccc3c(c2)CC(C)N3S(C)(=O)=O)cs1 (centres undefined)	–	–	–	–	–
CC(/C=C1\SC(=S)N(NS(=O)(=O)c2ccccc2)C1=O)=C\c1ccccc1	–	–	–	-8.8	–
C[N+](C)(C)CCOC(=O)C1(c2ccccc2)CCCC1	-8.22	–	–	–	–
O=C(COc1ccccc1)N1CCN(C(=O)c2ccccc2F)CC1	–	–	–	–	–
CC(C)NC(=O)c1cnc(N2CCN(c3ccccn3)CC2)c2ccccc12	–	–	–	–	–
SMILES	RGS4 act	MrgX1 agonist	RGS4 block	MrgX1 antagonist	MrgX1 PAM
C[C@@H]1NC(=O)c2cc([N+](=O)[O-])cc(I)c2OCC[C@@H](C(=O)NC(CC(=O)O)C(N)=O)NC(=O)[C@H](CC(N)=O)NC1=O (some centres undefined)	·	–	·	–	–
COc1ccc(OC)c(/C=C2\Oc3cc(OCC(=O)N4CC(O)C[C@H]4C(=O)O)ccc3C2=O)c1 (some centres undefined)	–	–	–	–	14
C/C=C1\C(OC2OC(CO)C(O)C(O)C2O)OC=C(C(=O)OC)C1CC(=O)OCC1C(C)C(OC(=O)CC2C(C(=O)OC)=COC(OC3OC(CO)C(O)C(O)C3O)/C2=C\C)CC1C(CO)CO (centres undefined)	–	–	–	–	–
CCOC(=O)C1CCCN(C(=O)c2ccc([N+](=O)[O-])c(C)c2)C1 (centres undefined)	–	–	–	–	–
O=C(NC(Cc1ccccc1)C(=O)O)/C(=C/c1cccc([N+](=O)[O-])c1)NC(=O)c1cccc(Br)c1 (centres undefined)	–	–	–	–	–
O=[N+]([O-])c1ccc(NC(=S)NCc2ccncc2)cc1	–	–	–	-4.67	–
